A short description of data set [1]: folding enthalpy; higher = less favourable; fluorescence melt of hairpins on a sequencing array, two-state fit. The following applies: sodium 0.088 M. The procedure, abridged: (§1)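 Hairpins were imaged by Cy3 fluorescence on a sequenced MiSeq flow cell with annealed Cy3 and quencher oligos, in 50 mM Na-HEPES pH 8.0, 25 mM NaCl, in 2.5 °C steps up to 60 °C. Bootstrapped two-state fits of normalised signals gave melting temperature and folding enthalpy. Four replicates were combined by inverse variance, and fitted temperatures were raised by 9.35 °C to match UV melts.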

Data set [2] can be described thus: melting temperature; fluorescence melt of hairpins on a sequencing array, two-state fit, raised by 9.35 °C to match UV melts. The following applies: sodium 0.088 M. The procedure, abridged:
as §1

As for GAATAGCGAAAGCTTTTC (((.(((....))).))), the folding enthalpy in data set [1] is -20.6 kcal/mol. Also, in data set [2], the Tm was 36.6 °C.
Consider GAATAGGAAACTATTC ((((((....)))))), for which the folding enthalpy in data set [1] is -31 kcal/mol. Also, in data set [2], the Tm came out at 40.7 °C.
With GAATATGAAAATATTC ((((((....)))))), the folding enthalpy in data set [1] was -24.6 kcal/mol. Also, the Tm in data set [2] is 39.8 °C.
Regarding GAATATGGAAACGTATTC (((((.(....).))))), the folding enthalpy in data set [1] is -25.3 kcal/mol. The Tm in data set [2] came out at 34.2 °C.
Turning to GAATCACGAAAGTGCTTC (((.(((....))).))), the folding enthalpy in data set [1] was -20.8 kcal/mol. In addition, in data set [2], the Tm is 38.5 °C.
The corresponding values for GAATCACGAAAGTGTTTC (((.(((....))).))) are -24.7 kcal/mol and 41.5 °C.
GAATCCGAAAGGACCTTC ((((((....)))..))): the folding enthalpy in data set [1] is -12.7 kcal/mol. The Tm in data set [2] is 30.3 °C.
The corresponding values for GAATCCGAAAGGAGTTC ((((((....))).))) are -15.9 kcal/mol and 35.3 °C.
The corresponding values for GAATCCGAAAGGATATTC ((((((....)))..))) are -13.1 kcal/mol and 33.6 °C.
For the sequence GAATCGCGAAAGCGTTC (((.(((....)))))), in data set [1], the folding enthalpy was -12.3 kcal/mol. Besides, the Tm in data set [2] came to 42 °C.
For the sequence GAATCGGGAAACCGACTC ((.((((....)))).)), the folding enthalpy in data set [1] was -20.4 kcal/mol. Besides, the Tm in data set [2] was 35.1 °C.
The corresponding values for GAATGAGGAAACTCGTTC (((.(((....))).))) are -32.3 kcal/mol and 43.9 °C.
Consider GAATGCCGAAAGGCCTTC (((.(((....))).))), for which the folding enthalpy in data set [1] is -17 kcal/mol. In addition, the Tm in data set [2] came to 41.3 °C.
Turning to GAATGCCGAAAGGCTTC (((.(((....)))))), the folding enthalpy in data set [1] is -13.2 kcal/mol. Moreover, the Tm in data set [2] stood at 43.6 °C.
As to GAATGCGAAAGCAACTTC ((((((....)))..))), in data set [1], the folding enthalpy was -13 kcal/mol. In addition, the Tm in data set [2] turned out to be 36 °C.
For GAATGCGAAAGCACTTTC ((((((....)))..))), the folding enthalpy in data set [1] is -10.4 kcal/mol. The Tm in data set [2] amounted to 28.9 °C.
Take GAATGCGAAAGCAGTTTC ((((((....)))..))): in data set [1], the folding enthalpy is -11.7 kcal/mol. The Tm in data set [2] was found to be 31.3 °C.
With GAATGCGAAAGCATCTTC ((((((....)))..))), in data set [1], the folding enthalpy was -23.4 kcal/mol. For the same sequence, the Tm in data set [2] worked out at 53 °C.
GAATGCGGAAACGCATTC (((((((....))))))): in data set [1], the folding enthalpy is -39.1 kcal/mol. Besides, in data set [2], the Tm is 67.5 °C.
The corresponding values for GAATGGCGAAAGCCCTTC (((.(((....))).))) are -20 kcal/mol and 38.4 °C.
Turning to GAATGGGGAAACTCATTC (((((.(....).))))), in data set [1], the folding enthalpy was -32.4 kcal/mol. Further, the Tm in data set [2] was found to be 40.1 °C.
As to GAATGTGCGAAAGCATTC (((..(((....)))))), in data set [1], the folding enthalpy was -9.5 kcal/mol. Further, in data set [2], the Tm came to 29.3 °C.
Taken in the same sequence, the figures for GAATGTGGAAACATATTC ((((.((....)).)))) were -33.2 kcal/mol and 35.1 °C.
Taken in the same sequence, the figures for GAATTACGAAAGTATTTC (((.(((....))).))) were -19.6 kcal/mol and 35.2 °C.
GAATTCCCGAAAGGGTTC (((..(((....)))))): in data set [1], the folding enthalpy was -13 kcal/mol. The Tm in data set [2] turned out to be 28 °C.
As to GAATTGCGAAAGCACTTC (((.(((....))).))), the folding enthalpy in data set [1] is -21.1 kcal/mol. In addition, in data set [2], the Tm stood at 40.7 °C.
Take GAATTGCGAAAGCATTC (((.(((....)))))): in data set [1], the folding enthalpy is -13.6 kcal/mol. Also, in data set [2], the Tm came to 36.1 °C.
GAATTGCGAAAGCATTTC (((.(((....))).))): the folding enthalpy in data set [1] is -21.7 kcal/mol. Also, the Tm in data set [2] came out at 44.8 °C.
The corresponding values for GAATTGGGAAACCGATTC ((((.((....)).)))) are -36.4 kcal/mol and 43.4 °C.
Turning to GAATTTGGAAACAAATCC (.(((((....))))).), the folding enthalpy in data set [1] was -13.9 kcal/mol. In addition, the Tm in data set [2] was 29.2 °C.
With GACAAACGAAAGTTGTC (((.(((....)))))), the folding enthalpy in data set [1] was -29.1 kcal/mol. Moreover, the Tm in data set [2] is 48.2 °C.
For GACAAAGAAATTTGTC ((((((....)))))), the folding enthalpy in data set [1] is -27.6 kcal/mol. Also, the Tm in data set [2] worked out at 43.4 °C.
GACAACCGAAAGGTCGTC (((.(((....))).))): the folding enthalpy in data set [1] was -38.6 kcal/mol. Moreover, the Tm in data set [2] was determined as 49.5 °C.
Taken in the same sequence, the figures for GACAACCGAAAGGTGTC (((.(((....)))))) were -24.8 kcal/mol and 53.9 °C.
Turning to GACAACGAAAGTTACGTC ((((((....)))..))), the folding enthalpy in data set [1] is -12.5 kcal/mol. Also, the Tm in data set [2] came to 30.6 °C.
With GACAACGAAAGTTAGGTC ((((((....)))..))), in data set [1], the folding enthalpy is -14.6 kcal/mol. Also, the Tm in data set [2] was 33.7 °C.
As to GACAACGAAAGTTATGTC ((((((....)))..))), the folding enthalpy in data set [1] was -17.8 kcal/mol. In addition, in data set [2], the Tm turned out to be 32.3 °C.
Regarding GACAACGAAAGTTTGTC ((((((....))).))), the folding enthalpy in data set [1] was -27.6 kcal/mol. Besides, the Tm in data set [2] was 47.3 °C.
With GACAAGGAAACTTGTC ((((((....)))))), in data set [1], the folding enthalpy is -43.8 kcal/mol. In addition, the Tm in data set [2] turned out to be 51.8 °C.
The corresponding values for GACAATACGAAAGTAGTC (((..(((....)))))) are -16.4 kcal/mol and 30.3 °C.
GACACACGAAAGTGAGTC (((.(((....))).))): the folding enthalpy in data set [1] was -31 kcal/mol. In addition, in data set [2], the Tm turned out to be 56.1 °C.
Taken in the same sequence, the figures for GACACAGGAAACTGTATC ((.((((....)))).)) were -14.1 kcal/mol and 28.3 °C.
The corresponding values for GACACCCCGAAAGGGGTC (((..(((....)))))) are -6.64 kcal/mol and 37.7 °C.
As to GACACCCGAAAGGGGTC (((.(((....)))))), the folding enthalpy in data set [1] was -18.5 kcal/mol. For the same sequence, the Tm in data set [2] came out at 54.8 °C.
In the case of GACACCGAAAGGTATGTC ((((((....)))..))), the folding enthalpy in data set [1] is -19.6 kcal/mol. Besides, in data set [2], the Tm turned out to be 39.2 °C.
GACACCGAAAGGTTCGTC ((((((....)))..))): the folding enthalpy in data set [1] was -20.4 kcal/mol. In addition, the Tm in data set [2] was found to be 41.2 °C.
Taken in the same sequence, the figures for GACACCGGAAACGGCATC ((..(((....)))..)) were -9.17 kcal/mol and 25.4 °C.
With GACACCGGAAACGGTACC (..((((....))))..), in data set [1], the folding enthalpy is -10.5 kcal/mol. For the same sequence, the Tm in data set [2] worked out at 24.2 °C.
GACACCGGAAACGGTATC ((.((((....)))).)): in data set [1], the folding enthalpy is -15.9 kcal/mol. Moreover, the Tm in data set [2] came out at 36.1 °C.
Taken in the same sequence, the figures for GACACCGGAAACGGTGCC (.(((((....))))).) were -13.4 kcal/mol and 48.8 °C.
GACACGCGAAAGCGAGTC (((.(((....))).))): in data set [1], the folding enthalpy is -24.3 kcal/mol. In addition, the Tm in data set [2] worked out at 60.5 °C.
For GACACGCGAAAGCGCGTC (((.(((....))).))), the folding enthalpy in data set [1] is -25.2 kcal/mol. The Tm in data set [2] stood at 63.9 °C.
GACACGGGAAACTGTGTC (((((.(....).))))): the folding enthalpy in data set [1] is -42.2 kcal/mol. Moreover, in data set [2], the Tm was 53.5 °C.
The corresponding values for GACACTCCGAAAGGAGTC (((..(((....)))))) are -7.77 kcal/mol and 32 °C.
For the sequence GACACTGGAAACAGCGTC (((.(((....))).))), the folding enthalpy in data set [1] is -35.2 kcal/mol. In addition, in data set [2], the Tm was found to be 46.4 °C.
Take GACACTGGAAACAGTGCC (.(((((....))))).): in data set [1], the folding enthalpy is -14.8 kcal/mol. The Tm in data set [2] worked out at 43.2 °C.
Consider GACAGCCCGAAAGGGGTC (((..(((....)))))), for which the folding enthalpy in data set [1] was -11.4 kcal/mol. In data set [2], the Tm is 34.6 °C.
In the case of GACAGCGAAAGCTAGTC ((((((....))).))), in data set [1], the folding enthalpy was -22.6 kcal/mol. Besides, the Tm in data set [2] is 51.2 °C.
With GACAGCGAAAGCTCAGTC ((((((....)))..))), in data set [1], the folding enthalpy is -11.5 kcal/mol. For the same sequence, in data set [2], the Tm was found to be 38.7 °C.
As for GACAGCGAAAGCTTAGTC ((((((....)))..))), the folding enthalpy in data set [1] is -19 kcal/mol. In data set [2], the Tm came out at 38.1 °C.
As to GACAGCGAAAGCTTTGTC ((((((....)))..))), the folding enthalpy in data set [1] was -16 kcal/mol. Also, the Tm in data set [2] turned out to be 37.5 °C.
For GACAGCGCGAAAGCGGTC (((..(((....)))))), the folding enthalpy in data set [1] is -11.4 kcal/mol. Further, the Tm in data set [2] was 41.8 °C.
On to GACAGGCGAAAGCCAGTC (((.(((....))).))), for which the folding enthalpy in data set [1] is -25.8 kcal/mol. In addition, the Tm in data set [2] amounted to 58.1 °C.
For GACAGGCGAAAGCCCGTC (((.(((....))).))), the folding enthalpy in data set [1] was -22.3 kcal/mol. In addition, the Tm in data set [2] turned out to be 52.9 °C.
Turning to GACAGGGGAAACCCTATC ((.((((....)))).)), in data set [1], the folding enthalpy is -12.8 kcal/mol. For the same sequence, the Tm in data set [2] was determined as 28 °C.
Consider GACAGGGGAAACCCTGTC (((((((....))))))), for which the folding enthalpy in data set [1] was -42.6 kcal/mol. For the same sequence, the Tm in data set [2] came to 66.4 °C.
The corresponding values for GACAGTGGAAACACTGCC (.(((((....))))).) are -14.5 kcal/mol and 46 °C.
Regarding GACAGTGGAAACATTGTC ((((.((....)).)))), the folding enthalpy in data set [1] was -32.4 kcal/mol. Also, the Tm in data set [2] worked out at 43 °C.
Consider GACATACCGAAAGGTGTC (((..(((....)))))), for which, in data set [1], the folding enthalpy was -18.2 kcal/mol. For the same sequence, the Tm in data set [2] was 41.3 °C.
Taken in the same sequence, the figures for GACATAGGAAACTACGTC (((.(((....))).))) were -15.1 kcal/mol and 30 °C.
Turning to GACATCACGAAAGTGGTC (((..(((....)))))), the folding enthalpy in data set [1] was -14.5 kcal/mol. Further, the Tm in data set [2] is 34.7 °C.
Regarding GACATCCGAAAGGAGTC (((.(((....)))))), in data set [1], the folding enthalpy was -21.2 kcal/mol. For the same sequence, the Tm in data set [2] amounted to 45.4 °C.
GACATCGGAAACAATGTC (((((.(....).))))): the folding enthalpy in data set [1] is -33 kcal/mol. Further, the Tm in data set [2] came to 34.1 °C.

(Values after the array DNA melting data of Ke et al. (doi:10.1101/2024.01.08.574731).)
